The test system of assay [1] is Human immunodeficiency virus 1. Put plainly: (§1) Effective concentration required to achieve 50% protection of MT-4 cells against the cytopathic effect of HIV-1. To be noted: Human immunodeficiency virus 1, MT4. The assay is classed as functional, organism-based. In outline:
(§2)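 MT-4 cells infected with HIV-1 and incubated with a range of compound concentrations. Viable cells were counted 5 days post-infection by MTT staining. IC50 is the concentration protecting 50% of cells from virus-induced cytopathic effect. Values are means over n assays, where n varies per compound.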

The test system of assay [2] is Human immunodeficiency virus 1. The assay is described as §1. Type of assay: functional, organism-based, MT4. The method, boiled down: as §2
Assay [3] deals with MT4. Put plainly: Effective concentration of compound required to achieve 50% protection of MT-4 cells against the cytopathic effect of HIV-1 number of experiments = 4. Type of assay: functional, cell-based. To be noted: Homo sapiens. The method, boiled down:
as §2

The test system of assay [4] is MT4. Put plainly: Effective concentration of compound required to achieve 50% protection of MT-4 cells against the cytopathic effect of HIV-1 number of experiments = 6. The assay is classed as functional, cell-based. To be noted: Homo sapiens. The method, boiled down:
as §2

Assay [5] relates to MT4. The assay is described as follows: Effective concentration of compound required to achieve 50% protection of MT-4 cells against the cytopathic effect of HIV-1 number of experiments = 8. Type of assay: functional, cell-based. To be noted: Homo sapiens. In outline: as §2
For assay [6], the system named is MT4. The assay is described as follows: Effective concentration of compound required to achieve 50% protection of MT-4 cells against the cytopathic effect of HIV-1 number of experiments = 24. To be noted: Homo sapiens. The assay is classed as functional, cell-based. The method, boiled down: as §2
Assay [7] concerns MT4. Put plainly: Effective concentration of compound required to achieve 50% protection of MT-4 cells against the cytopathic effect of HIV-1 number of experiments = 53. Type of assay: functional, cell-based. To be noted: Homo sapiens. In outline: as §2
Assay [8] relates to MT4. Put plainly: Effective concentration of compound required to achieve 50% protection of MT-4 cells against the cytopathic effect of HIV-1 number of experiments = 20. Type of assay: functional, cell-based. To be noted: Homo sapiens. In outline: as §2
[9] abbreviates: Human immunodeficiency virus 1, MT4.

The structures appear in SMILES notation. Bounds are passed on as bounds.

For the molecule `CC(C)=CCN1CCn2c(O)nc3cc(Cl)cc(c32)C1CC(C)C` (stereo not drawn), in assay [1], the IC50 is above 2 µM. Regarding `S=c1[nH]c2cc(Cl)cc3c2n1CCN1CCCCC31` (stereo not drawn), the IC50 in assay [1] is above 2 µM. On the same count and under the same terms, in the case of `C=C(C)CN1Cc2cccc3nc(S)n(c23)C[C@H]1C` it was 0.026 µM; in that of `CC(C)=CCN1CCn2c(S)nc3cc(Cl)c4c(c32)C1CC4` (stereo not drawn), above 2 µM. The same measure, in the same setting: the value for `CC(C)=CCN1Cc2cccc3nc(O)n(c23)C(C)C1C` (stereo not drawn) was 56.7 µM; that for `O=C1Nc2ccccc2-n2c(S)nc3cccc1c32` was above 250 µM. `CC(C)=CCN1CCn2c(=S)[nH]c3ccc(Cl)c(c32)C1` showed an IC50 in assay [2] (setting [9]) of 0.046 µM. Take `CC(C)C1Cn2c(O)nc3cccc(c32)CN1` (stereo not drawn): the IC50 in assay [1] was above 250 µM. In assay [1], `CC(C)=CCN1CCn2c(S)nc3cccc(c32)C1c1ccccc1` (stereo not drawn) returned a half-maximal inhibitory concentration (IC50) above 2 µM. On the same count and under the same terms, in the case of `CC(C)=CCN1CCn2c(S)nc3cc(Cl)cc(c32)C1CC(C)C` (stereo not drawn) it was above 2 µM. With `C=C(C)CN1Cc2cccc3[nH]c(=O)n(c23)CC1CC` (stereo not drawn), the IC50 in the assay on MT4 [3] is above 50 µM. In assay [1], `CCCN1Cc2cc(Cl)cc3[nH]c(=S)n(c23)C(=O)C1C` (stereo not drawn) had an IC50 above 50 µM. `CC(C)=CCN1CCn2c(=S)[nH]c3ccc(Cl)c(c32)C1C` (stereo not drawn) returned an IC50 in assay [2] (setting [9]) of 0.012 µM. The molecule `CC(C)=CCN1CCn2c(=S)[nH]c3cc(Cl)cc(c32)C1` registered an IC50 in assay [1] of 0.16 µM.

In turn, `CCCC1CN(CCC)Cc2cccc3[nH]c(=O)n1c23` (stereo not drawn) returned an IC50 in assay [2] (setting [9]) above 180 µM. In assay [1], `C[C@@H]1Cn2c(S)nc3cc(Cl)cc(c32)CN1CC1CC1` displayed an IC50 of 0.034 µM. Regarding `CC(C)=CCN1CCn2c(=O)[nH]c3cc(Cl)cc(c32)C1C` (stereo not drawn), inhibition in assay [1] was half-maximal at 0.16 µM (IC50). `CC(C)=CCN1[C@H](C)Cn2c(=O)[nH]c3cc(Cl)cc(c32)[C@H]1C` came in with an IC50 in assay [1] of 0.23 µM. In assay [1], `CCC1Cn2c(O)nc3cccc(c32)CN1` (stereo not drawn) showed an IC50 above 250 µM.

Take `CC(C)=CCN1CC(C)n2c(S)nc3cccc(c32)C1C` (stereo in doubt; 1bg): 25.8 µM corresponded to half-maximal inhibition in assay [2] (mt4) (IC50). `C[C@@H]1Cn2c(O)nc3cc(Cl)cc(c32)CN1` showed an IC50 in assay [2] (setting [9]) above 250 µM.

Regarding `CC(C)=CCN1Cc2cc(Cl)cc3nc(S)n(c23)C[C@H]1C(C)C`, the IC50 in assay [1] is above 10 µM. On to `CCCC1CNCc2cccc3nc(O)n1c23` (stereo not drawn), for which, in assay [2] (setting [9]), the IC50 was above 250 µM. Consider `CC(C)=CCN1Cc2cc(Cl)cc3nc(O)n(c23)C[C@@H]1C(C)C`, for which the IC50 in assay [1] was above 10 µM. In the case of `CC(C)C1CNCc2cccc3nc(O)n1c23` (stereo not drawn), the IC50 in assay [2] (setting [9]) is above 250 µM. On to `C[C@@H]1CN(CC2CC2)Cc2cc(Cl)cc3[nH]c(=S)n1c23`, for which, in the assay with MT4 [4], the IC50 worked out at 2180 nM. As to `CCCC1Cn2c(O)nc3cccc(c32)CN1` (stereo not drawn), in assay [2] (setting [9]), the IC50 is above 250 µM. `CC(C)=CCN1[C@@H](C)Cn2c(S)nc3cc(Cl)cc(c32)[C@@H]1C`: the IC50 in assay [1] is above 10 µM. On to `C[C@@H]1Cn2c(S)nc3cccc(c32)CN1CC1CC1`, for which the IC50 in assay [1] came to 0.06 µM. Still for that read-out and setting: in the case of `Oc1nc2cccc3c2n1CC1CCCN1C3` (stereo not drawn) it was above 250 µM. In the case of `Oc1nc2cccc3c2n1CC1CCCCN1C3` (stereo not drawn), the IC50 in the assay on MT4 [5] is above 250 µM. `CC(C)=CCN1[C@H](C)Cn2c(=S)[nH]c3cc(Cl)cc(c32)[C@H]1C`: in assay [1], the midpoint of inhibition, the IC50, lay at 0.48 µM. Consider `CC(C)=CCN1[C@@H](C)Cn2c(=O)[nH]c3cc(Cl)cc(c32)[C@@H]1C`, for which the IC50 in assay [1] was above 5 µM. In assay [1], `CCCN1CCn2c(=O)[nH]c3cccc(c32)C1C` (stereo not drawn) displayed an IC50 above 83 µM. In the case of `O=C1CCC2c3cc(Cl)cc4nc(S)n(c34)CCN12` (stereo not drawn), the IC50 in assay [2] (setting [9]) was above 250 µM. On to `CC(C)=CCN1CCn2c(=O)[nH]c3cccc(c32)C1C` (stereo not drawn), for which the IC50 in assay [2] (setting [9]) was 12.1 µM. The same measure, in the same setting: in the case of `CC(C)[C@H]1Cn2c(O)nc3cccc(c32)CN1` it was above 250 µM. For the molecule `CC(C)=CCN1CC(C)n2c(S)nc3cccc(c32)C1C` (stereo in doubt; 1bh), the IC50 in assay [2] (mt4) was above 10 µM. For the molecule `CCCN1Cc2cccc3[nH]c(=O)n(c23)C(C(C)C)C1` (stereo not drawn), 73.3 µM corresponded to half-maximal inhibition in assay [1] (IC50).

Take `Oc1nc2cccc3c2n1CC(c1ccccc1)NC3` (stereo not drawn): the IC50 in assay [1] was above 250 µM. `CCCN1CCn2c(=S)[nH]c3cccc(c32)C1C` (stereo not drawn): the IC50 in assay [1] was 2.43 µM. Still for that read-out and setting: in the case of `Oc1nc2cccc3c2n1C(c1ccccc1)CNC3` (stereo not drawn) it was above 250 µM. In turn, `S=c1[nH]c2cccc3c2n1-c1ccccc1N(CC1CC1)C3` came in with an IC50 in assay [2] (setting [9]) above 10 µM. In the case of `C=C(C)CN1Cc2cccc3[nH]c(=O)n(c23)C(C(C)C)C1` (stereo not drawn), in assay [2] (setting [9]), the midpoint of inhibition, the IC50, lay at 12.6 µM. On to `CC(C)=CCN1Cc2cc(Cl)cc3[nH]c(=O)n(c23)C[C@H]1C`, for which, in assay [2] (setting [9]), the IC50 is 0.18 µM. This IC50 is about 70-fold lower than that of the molecule before.

`C=C(C)CN1Cc2cccc3nc(O)n(c23)CC1c1ccccc1` (stereo not drawn) had an IC50 in assay [1] above 10 µM.

Turning to `CC(C)=CCN1Cc2cccc3[nH]c(=S)n(c23)C(C)C1C` (stereo not drawn), the IC50 stood at 2.22 µM in assay [2] (setting [9]) and 14.3 µM in assay [1]. Take `CC1NCCn2c(O)nc3cccc1c32` (stereo not drawn): the IC50 in assay [1] is above 250 µM. Same read-out and setting: the value for `CC1Cn2c(O)nc3cccc(c32)CN1` (stereo not drawn) was above 250 µM; that for `CC(C)[C@H]1Cn2c(O)nc3cc(Cl)cc(c32)CN1` was above 10 µM.

For `CC1CNCc2cccc3nc(O)n1c23` (stereo not drawn), the IC50 in assay [1] was above 250 µM.

With `C=C(C)CN1Cc2cccc3nc(O)n(c23)CC1CCC` (stereo not drawn), the IC50 in assay [2] (setting [9]) is above 10 µM. `CCCN1C(=O)c2cccc3nc(O)n(c23)CC1C` (stereo not drawn) showed a concentration for half-maximal inhibition (IC50) in the assay on MT4 [3] above 250 µM. In the case of `C=C1CC2Cn3c(S)nc4cc(Cl)cc(c43)CN2C1` (stereo not drawn), the IC50 in assay [1] is above 10 µM.

Turning to `CC(C)=CCN1Cc2cccc3nc(S)n(c23)C[C@@H]1C(C)C`, the IC50 in assay [1] was above 10 µM. `Sc1nc2cc(Cl)cc3c2n1CCN1CCCC31` (stereo not drawn) returned an IC50 in assay [1] above 2 µM. Same read-out and setting: in the case of `C=C(C)CN1Cc2cc(Cl)cc3[nH]c(=S)n(c23)[C@@H](C)C1` it was 0.67 µM. In turn, `CC1(C)Cn2c(O)nc3cccc(c32)CN1` had an IC50 in assay [1] above 250 µM.

For the molecule `C=C(C)CN1Cc2cccc3[nH]c(=O)n(c23)CC1C` (stereo not drawn), the IC50 in the assay with MT4 [6] stood at 34.7 µM. That is a double-digit micromolar value.

In the case of `CC(C)=CCN1C(C)Cn2c(=S)[nH]c3cccc(c32)C1C` (stereo not drawn), the IC50 amounted to 0.042 µM in the assay on MT4 [5] and 1.15 µM in assay [1].

`CC1C(C)n2c(S)nc3cccc(c32)CN1CC1CC1` (stereo not drawn) registered an IC50 in assay [1] of 13.4 µM. Turning to `CC(C)=CCN1Cc2cccc3nc(O)n(c23)C[C@@H]1C(C)C`, the IC50 in assay [1] was above 10 µM.

With `CC(C)=CCN1CCn2c(=S)[nH]c3cccc(c32)C1C` (stereo not drawn), half-maximal inhibition in assay [1] (IC50) was put at 0.078 µM. Turning to `C=C(C)CN1Cc2cccc3[nH]c(=O)n(c23)C(CCC)C1` (stereo not drawn), the IC50 in assay [2] (setting [9]) was 48.1 µM. In other words, the double-digit micromolar range. `CC(C)=CCN1Cc2cc(Cl)cc3nc(S)n(c23)C[C@H]1C` displayed an IC50 in the assay on MT4 [7] of 43 nM. This counts as double-digit nanomolar. `CCCN1Cc2cccc3nc(O)n(c23)CC1=O` had an IC50 in assay [2] (setting [9]) above 250 µM. The molecule `CC(C)=CCN1CCn2c(=S)[nH]c3cc(Cl)cc(c32)C1C` (stereo not drawn) yielded an IC50 in assay [1] of 0.023 µM. That is a double-digit nanomolar value. In the assay on MT4 [8], `CC(C)=CCN1Cc2c(Cl)ccc3nc(S)n(c23)C[C@H]1C` had an IC50 of 5 nM. Take `CCCN1Cc2cccc3nc(O)n(c23)C(c2ccccc2)C1` (stereo not drawn): the IC50 in assay [1] was above 250 µM. On the same count and under the same terms, the value for `C/C=C1/CC2Cn3c(S)nc4cc(Cl)cc(c43)CN2C1` (stereo not drawn) was 3.76 µM; that for `C=C(C)CN1Cc2cccc3[nH]c(=O)n(c23)C(C)C1` (stereo not drawn) was 32.1 µM.

On to `CC(C)=CCN1Cc2cccc3nc(O)n(c23)C[C@H]1C`, for which, in the assay on MT4 [5], the IC50 was 3.32 µM. This lies in the single-digit micromolar range.

Consider `C=C(C)CN1Cc2cccc3[nH]c(=O)n(c23)CC1(C)C`, for which the IC50 in assay [1] amounted to 23.1 µM.

Regarding `CC(C)=CCN1CCn2c(=O)[nH]c3ccc(Cl)c(c32)C1C` (stereo not drawn), in assay [2] (setting [9]), the IC50 was found to be 0.145 µM. Molecule `C=C(C)CN1Cc2cccc3nc(O)n(c23)C(c2ccccc2)C1` (stereo not drawn) registered an IC50 in assay [1] above 250 µM. In assay [1], `C=C(C)CN1Cc2cccc3nc(O)n(c23)C[C@@H]1C(C)C` displayed an IC50 above 10 µM.

(Values after ChEMBL document CHEMBL1128252, “Synthesis and anti-HIV-1 activity of 4,5,6,7-tetrahydro-5-methylimidazo [4,5,1-jk][1,4]benzodiazepin-2(1H)-one (TIBO) derivatives. 3” (J Med Chem, 1995).)
